# Assay outcomes (PubChem)
# MrgX1 ag: agonists of human MrgX1 receptor; MrgX1-HEK293 cells, Fluo-4 calcium fluorescence, agonist mode; hits give high values; Q96LB2; 310,000 tested, 0.44% active; B-score at 10 µM;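 active = calcium response B-score plate-corrected fluorescence ratio at least 3 library SD, with starting fluorescence B-score inside 5 SD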
# Target sequence (Q96LB2 whole entry, looked up): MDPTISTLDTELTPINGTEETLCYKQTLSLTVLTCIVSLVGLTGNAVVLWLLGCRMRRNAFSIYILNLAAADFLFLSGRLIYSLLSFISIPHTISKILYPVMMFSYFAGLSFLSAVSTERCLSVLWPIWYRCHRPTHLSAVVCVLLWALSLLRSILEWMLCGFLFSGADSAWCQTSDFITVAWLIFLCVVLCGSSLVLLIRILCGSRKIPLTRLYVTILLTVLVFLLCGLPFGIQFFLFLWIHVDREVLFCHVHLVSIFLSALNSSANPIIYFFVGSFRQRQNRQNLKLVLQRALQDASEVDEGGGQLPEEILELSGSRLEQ
#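 Test system: HEK293 cells stably expressing human MrgX1 receptor; amount: 15,000 cells per well; doses: compound delivered in addition one of three; times: overnight plating before 1 h dye loading; detection: Fluo-4 NW calcium-flux fluorescence, kinetic read; read-out basis: B-scored fluorescence response ratio; controls: positive and negative controls per plate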
# RGS4 inh: inhibitors of human RGS4; B-score at 10 µM; AID 463165; 310,000 tested, 0.45% active; HEK293 M3R/RGS4 inducible, Fluo-4 calcium flux; hits give high values; triggered by carbachol at its EC20; P49798;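 active = B-score, a plate-corrected calcium signal, over three deviations above library mean, with baseline fluorescence within five deviations of library mean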;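 note: RGS4 expression induced by doxycycline in cells with stable M3 receptor; B-score is computed from the integrated fluorescence ratio over baseline after carbachol; higher B-score means a larger calcium signal and so more RGS4 inhibition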
# Target sequence (P49798 whole entry, looked up): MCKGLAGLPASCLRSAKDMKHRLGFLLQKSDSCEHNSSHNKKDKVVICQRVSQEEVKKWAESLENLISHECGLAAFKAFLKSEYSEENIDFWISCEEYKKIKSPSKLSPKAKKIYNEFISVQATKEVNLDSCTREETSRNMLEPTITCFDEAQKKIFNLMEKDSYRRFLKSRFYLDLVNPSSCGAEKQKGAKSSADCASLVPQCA
# MrgX1 antag: antagonists of human MrgX1 receptor. 310,000 tested, 1.3% active. Q96LB2. B-score at 10 µM. MRGX1-HEK293 calcium flux, Fluo-4, BAM8-22 antagonism; hits give low values. AID 588676;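 active = calcium-response B-score plate-corrected more than 3 library SD below zero, starting fluorescence within 5 deviations, no agonist response on first addition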;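 note: peak minus trough fluorescence over baseline after final BAM8-22 challenge near maximal dose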
# MrgX1 PAM: human MrgX1 positive allosteric modulation, primary screen; Q96LB2; 310,000 tested, 0.63% active; AID 588675; B-score at 10 µM; MrgX1-HEK293, Fluo-4 calcium flux, FDSS; hits give high values;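 active = plate-corrected calcium response at least 3 library SD above typical, normal starting fluorescence, not activating the receptor alone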;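 note: compound read alongside a low EC10 to EC30 dose of BAM8-22 agonist; peak minus trough fluorescence over baseline measured at the second addition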
# RGS4 act: potentiators or activators of RGS4; HEK293 M3R/inducible RGS4, carbachol calcium flux Fluo4; hits give low values; AID 463111; 310,000 tested, 0.92% active; B-score at 10 µM;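 active = B-score of the integrated calcium signal more than 4 SD below the library mean, with starting fluorescence not abnormally high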;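 note: negative B-score means reduced calcium response which marks RGS4 activation or potentiation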
#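 Assay system: Inducible-RGS4 HEK293 cells carrying M3 receptor | Schedule: Compound preincubation 20 min at room temperature before agonist | Signal: Kinetic calcium fluorescence imaging with Fluo4-AM dye, 2 µM | Read-out basis: B score from integrated fluorescence ratio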
# MrgX1 ant reconf: human MrgX1 receptor antagonism, re-confirmation screen. shares compounds with MrgX1 antag. MrgX1-HEK293, BAM8-22 calcium flux, Fluo-4; hits give low values. remaining BAM8-22 calcium response % of control (hits give low values), % at 10 µM. 2,300 tested, 19% active. AID 602420;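 active = remaining agonist calcium response no higher than 100% minus 3 SD of agonist-only control wells, with starting fluorescence near control levels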;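 note: agonist BAM8-22 given at a near maximal EC90 to ECmax level; peak minus minimum fluorescence divided by baseline after agonist addition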
# HEK293 Ca flux: counter-screen for MrgX1 antagonists: effect in parental HEK293 cells | 4,000 tested, 2% active | shares compounds with MrgX1 antag | fluorescence ratio F(max-min)/F0 at 10 µM | Fluo-4 calcium fluorescence, FDSS;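 active = duplicate-averaged calcium fluorescence ratio at least three times the standard deviation of buffer wells, a nonspecific response in parental cells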
# HEK293 Ca counter: counter-screen for MrgX1 allosteric activators: effect in parental HEK293 cells. shares compounds with MrgX1 antag. parental HEK293 calcium flux, Fluo-4 fluorescence ratio; hits give high values. fluorescence ratio F(max-min)/F0 at 10 µM. 4,000 tested, 0.4% active. AID 624114;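 active = calcium fluorescence ratio, averaged over duplicates, at least 3 SD of the buffer-well ratio, meaning a nonspecific response in receptor-free cells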;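 note: untransfected parental HEK293 lacking MrgX1 used as counterscreen for MrgX1 allosteric activators; fluorescence change taken during the second addition on a kinetic imager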
# HEK293 Ca cntr2: MrgX1 activator counter-screen hit in parental HEK293 cells | fluorescence ratio F(max-min)/F0 at 10 µM | 4,000 tested, 8.7% active | shares compounds with MrgX1 antag | Fluo-4 calcium fluorescence (FDSS); hits give high values | AID 624115;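 active = calcium fluorescence ratio at least three times the spread of buffer wells, meaning a non-specific response in parental cells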
# Hits are given with their value; . = inactive; / = no result given. The list is not random: actives were taken first. Their share in the collection is about 3.5%.
SMILES,MrgX1 ag,RGS4 inh,MrgX1 antag,MrgX1 PAM,RGS4 act,MrgX1 ant reconf,HEK293 Ca flux,HEK293 Ca counter,HEK293 Ca cntr2
CCOc1c(Cl)cc(CNc2ccc(S(N)(=O)=O)cc2)cc1OC,.,.,.,.,.,/,/,/,/
O=C(Nc1cccc(Cl)c1)C1CCCCC1,.,/,-5.4,.,/,.,.,.,.
COc1cccc(C(=O)Nc2ccc(C(=O)NCC3CCCO3)cc2)c1 (stereo not drawn),.,.,.,.,.,/,/,/,/
COc1ccc(CN2CCc3c([nH]c4ccccc34)C2)c(OC)c1C,.,.,.,.,.,/,/,/,/
O=C(Nc1ccc(OCc2ccccc2)cc1)c1ccccc1,.,.,-9,.,.,.,.,.,.
COc1ccc(Cc2cnc(N)s2)cc1,.,.,-12,.,.,79%,.,.,.
CCOC(=O)CN1C(=O)C(C)(C)Oc2ccc(C(=O)NC(C)(C)CC)cc21,.,.,-5.28,.,.,.,.,.,.
CCOC(=O)C1CCN(C(=O)CCCn2nc(CC)n3c(cc4occc43)c2=O)CC1,.,.,.,.,.,/,/,/,/
CCCCNC(=O)NNC(=O)COc1cccc(C)c1C,.,.,.,.,.,/,/,/,/
O=C(Nc1ccc(OCC(F)(F)C(F)F)c(C(F)(F)F)c1)c1ccccc1O,.,.,-5.7,.,.,.,.,.,.
CN1CCN(c2ccc(-c3ccnn3C(=O)Nc3ccccc3)cc2)CC1,.,.,-10,.,.,.,.,.,.
COc1ccc(CN(C)C(=O)Cc2ccc(OC)c(S(=O)(=O)N3CCOCC3)c2)cc1,.,.,.,.,.,/,/,/,/
COCCNC(=S)NN=C1CCCCCC1,/,.,/,/,.,/,/,/,/
CCOc1ccc(NC(=O)Nc2ccon2)cc1,.,.,.,.,.,/,/,/,/
NS(=O)(=O)c1ccc(CCNS(=O)(=O)c2cccc(C(=O)O)c2)cc1,.,.,.,.,.,/,/,/,/
CS(=O)(=O)N(CC(=O)N1CCOCC1)c1ccccc1Br,.,.,.,.,.,/,/,/,/
Cc1ccc(S(=O)(=O)N2CC(C(=O)O)=CC[C@H]2c2ccc(Cl)cc2)cc1,.,/,.,.,/,/,/,/,/
Cc1cc(Cn2nc(C(=O)NCC3CC3)cc2-c2ccccc2)on1,.,.,.,.,.,/,/,/,/
COc1ccc(N2CCN(C(=O)c3ccccc3NS(=O)(=O)c3ccc(C)cc3)CC2)cc1,.,.,.,.,.,/,/,/,/
CCCCN(CC)CCCNC(=O)c1ccc(CS(=O)(=O)c2ccccc2C)o1,.,.,.,.,.,/,/,/,/
CCOc1ccc(C(=O)CCN2CCCCC2)cc1,.,.,.,.,.,/,/,/,/
COc1ccc(C2C(C#N)=C(N)OC3=C2C(=O)CC(C)(C)C3)c([N+](=O)[O-])c1OC (stereo not drawn),.,.,.,.,.,/,/,/,/
CCOC(=O)N1CCN(C(=O)CCCn2c(=O)[nH]c3ccccc3c2=O)CC1,.,.,-7.44,.,.,.,.,.,.
NC(=S)N/N=C\c1c(OCc2ccccc2Cl)ccc2ccccc12,.,.,.,.,.,/,/,/,/
COC(=O)CC(c1ccc(OC)c(OC)c1)c1ccc(OC)c(OC)c1,.,.,.,.,.,/,/,/,/
SMILES,MrgX1 ag,RGS4 inh,MrgX1 antag,MrgX1 PAM,RGS4 act,MrgX1 ant reconf,HEK293 Ca flux,HEK293 Ca counter,HEK293 Ca cntr2
CCc1nn(CC(=O)NCCCN(C)Cc2ccccc2)c(=O)c2cc3sc(C)cc3n12,.,.,.,.,.,/,/,/,/
Cc1nn(C)c(C)c1CN(Cc1nc(CCC(C)C)no1)C(C)C,.,.,-4.63,.,.,.,.,.,.
COc1ccc(NC(=O)CCOc2ccccc2C)cc1S(=O)(=O)N1CCCCC1,.,.,-5.39,.,.,.,.,.,.
COc1cccc(C(=O)Nc2cccc(C(=O)NCC(C)C)c2)c1,.,.,-6.5,.,.,.,.,.,.
O=C(CSc1n[nH]c(-c2cccs2)n1)NCCc1ccccc1,.,.,.,.,.,/,/,/,/
O=C(CNC(=O)C1CCCCC1)NC1CCCCC1,.,.,-4.7,.,.,.,.,.,.
Cc1cc(C)cc(OCC(=O)OCC(=O)N(CC(C)C)c2c(N)n(Cc3ccccc3)c(=O)[nH]c2=O)c1,.,.,.,.,.,/,/,/,/
Cc1ccc(C)c(NC(=S)N2CCN(CCO)CC2)c1,.,.,-4.8,.,.,.,.,.,.
Cc1ccc(NC(=O)N2CCN(C(=O)C3CCCO3)CC2)cc1 (stereo not drawn),.,.,-5.87,.,.,.,.,.,.
Cc1ccc(C)c(OC2=NS(=O)(=O)c3ccccc32)c1,.,.,-4.84,.,.,.,.,.,.
O=C(c1ccc(CS(=O)c2ccccc2Cl)o1)N1CCN(c2ccccn2)CC1 (stereo not drawn),.,.,.,.,.,/,/,/,/
Cc1ccc(OCC(=O)N/N=C\c2cccn2C)c([N+](=O)[O-])c1,.,.,.,.,.,/,/,/,/
c1ccc(CNc2ncnc3sc4c(c23)CCC4)nc1,.,.,.,.,.,/,/,/,/
CCCC(=O)Nc1ccccc1N1CCN(C(=O)C(C)C)CC1,.,.,-5.16,.,.,.,.,.,.
COc1ccc(CN2CCC(=O)N(CCO)CC2)cc1OC,.,.,.,.,.,/,/,/,/
Cc1cccc(N=Cc2[nH]c3ccc(Br)c(Cl)c3c2O)c1,.,/,-5.9,.,/,.,0.18,.,.
Cc1ccc(NC(=O)c2oc3ccc(S(=O)(=O)N4CCOCC4)cc3c2C)c(C)c1,.,.,.,.,.,/,/,/,/
COc1ccc(S(=O)(=O)N2CCCCC2)cc1C(=O)N1CCCC1,.,.,-5.6,.,.,.,.,.,.
Cn1cnc2c(NCc3ccco3)ncnc21,.,.,.,.,.,/,/,/,/
COc1ccc(CCC(=O)Nc2ccc(Cl)c(S(=O)(=O)N3CCCC3)c2)cc1,.,.,-5.94,.,.,78.1%,.,.,.
O=C(O)C1C2CCC(O2)C1C(=O)Nc1ccc(F)c(Cl)c1 (stereo not drawn),.,.,.,.,.,/,/,/,/
CCOC(=O)c1ccc(NC(=O)CN2CCN(C(=O)C3CCCO3)CC2)cc1 (stereo not drawn),.,.,-6.33,.,.,.,.,.,.
COC(=O)c1cc(S(=O)(=O)N2CCN(c3cccc(C)c3C)CC2)c[nH]1,.,.,.,.,.,/,/,/,/
CC1=C(C(=O)c2ccccc2)C(c2ccc(N3CCOCC3)cc2)NC(=O)N1 (stereo not drawn),.,.,-8.1,.,.,73%,.,.,.
